Rows were chosen to be rich in hits. Some 2.5% of all compounds tested hit in one or more screens of this group.
SENP1 inh – blocks the human SENP1 SUMO protease catalytic domain. Q9P0U3. recombinant SENP1 catalytic domain, CyPet-SUMO1-YPet FRET cleavage. inhibition, % at 10 µM. 0.21% of 360,000 active. AID 624204;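 active means inhibition at least 30% at 10 µM, raw YFP signal under a set limit, fluorescence ratio 0.5 to 1.5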;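 further: 0% = enzyme with DMSO and 100% = no enzyme wells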
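Test system: human SENP1 catalytic domain; medium: Tris pH 8 buffer plus EDTA, NaCl, BME, BSA, NP40, catalase; incubation: 50 min reaction at room temperature; technique: FRET, CFP and YFP emission; controls: no-enzyme low control and enzyme-plus-DMSO high control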
GRK2 inh – blocks RNA aptamer binding to human GRK2; 0.59% of 330,000 active; inhibition of aptamer binding, % at 10 µM; AID 488847; bead flow cytometry, FAM-aptamer displacement from GRK2; P25098;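 active means inhibition of aptamer binding above 40%, roughly 3 SD of noise, on plates passing a quality check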;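 further: median bead fluorescence of bound FAM aptamer so fluorescent compounds give negative values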
Target sequence (P25098 whole entry, looked up): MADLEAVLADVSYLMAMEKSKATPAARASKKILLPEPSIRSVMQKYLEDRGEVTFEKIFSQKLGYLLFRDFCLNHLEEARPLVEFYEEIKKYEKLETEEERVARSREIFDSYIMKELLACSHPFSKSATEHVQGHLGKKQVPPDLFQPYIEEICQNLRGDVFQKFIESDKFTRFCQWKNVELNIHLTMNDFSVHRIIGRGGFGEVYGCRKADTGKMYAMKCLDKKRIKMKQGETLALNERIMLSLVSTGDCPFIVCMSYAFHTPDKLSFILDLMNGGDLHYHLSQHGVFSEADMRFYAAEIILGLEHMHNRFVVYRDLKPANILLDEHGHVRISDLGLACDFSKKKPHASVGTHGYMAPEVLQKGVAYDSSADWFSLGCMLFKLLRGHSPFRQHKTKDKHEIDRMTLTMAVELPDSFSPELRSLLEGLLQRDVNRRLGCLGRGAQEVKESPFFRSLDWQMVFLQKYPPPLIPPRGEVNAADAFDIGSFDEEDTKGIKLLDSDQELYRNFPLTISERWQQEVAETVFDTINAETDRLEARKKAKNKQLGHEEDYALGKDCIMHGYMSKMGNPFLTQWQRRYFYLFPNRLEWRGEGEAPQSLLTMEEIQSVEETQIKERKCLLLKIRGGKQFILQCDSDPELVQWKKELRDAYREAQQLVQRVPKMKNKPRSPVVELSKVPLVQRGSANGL
NadD inh – blocks S. aureus nicotinate mononucleotide adenylyltransferase; purified NadD enzyme, colorimetric absorbance read-out; inhibition, % at 20 µM; 0.78% of 360,000 active; in the data active means inhibition above about 26%
B2AR ag – human beta-2 adrenergic receptor agonism by FAP | P07550 | Am2.2-beta2AR cells, FAP receptor internalization, flow cytometry | response, % (concentration not given with the values) | 0.43% of 340,000 active;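 active means response above a set limit, near 3 SD of response in nonfluorescent compounds, cut at about 42% in these data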
ABHD5 PLIN5 PPI – inhibitors of human ABHD5-perilipin-5 interaction. Q00G26+Q8WTS1. 0.78% of 360,000 active. inhibition, % at 4 µM. Split G. princeps luciferase complementation, luminescence, 4 h;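 active means inhibition above the mean inhibition across every tested compound plus 3 SD, cut at about 22% in these data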;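 further: 0% = DMSO only wells and the 100% control is not disclosed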
GRK2 inh confirm – human GRK2 inhibition confirmation, cherry pick 1; shares compounds with GRK2 inh; bead-bound GRK2, FAM-aptamer displacement, flow cytometry; aptamer displacement, % at 10 µM; 4% of 2,000 active; AID 504451;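 active means aptamer displacement above 40%, near three times the noise of non-fluorescent compounds, on plates passing quality checks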;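 further: negative values mostly reflect intrinsic compound fluorescence rather than true enhancement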
Aptamer quench – counter-screen for GRK2 aptamer inhibitors: fluorescent aptamer quenchers. shares compounds with GRK2 inh. Fluorescent RNA aptamer beads, quenching, flow cytometry; active compounds read high. fluorescence change (kMESF span), kMESF (concentration not given with the values). 110 tested, under 10 active. AID 504521;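 active means compounds whose bead fluorescence drops by more than 37 kMESF across the dose range, marking them as dye quenchers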
FAM quench CP1 – aptamer fluorescence quenching in GRK2 counter-screen; 2,000 tested, under 10 active; AID 504580; shares compounds with GRK2 inh; Carboxyfluorescein RNA aptamer on beads, flow cytometry quenching; active compounds read low; fluorescence response (% of DMSO), % at 10 µM;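 active means compounds that quench the bead-bound fluorescent RNA probe, cutting fluorescence to under half of the solvent control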;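 further: counterscreen run without GRK2 so only probe quenching by compound is measured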
GRK2 CP2 – human GRK2 inhibition confirmation, cherry pick 2. shares compounds with GRK2 inh. bead-bound GRK2, FAM-aptamer displacement, flow cytometry. inhibition of aptamer binding, % at 10 µM. 360 tested, under 10 active;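 active means inhibition of aptamer binding above 40%, about triple the noise seen with nonglowing compounds, on plates passing quality control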;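 further: negative values mostly come from compounds that fluoresce themselves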
FAM quench CP2 – aptamer fluorescence quenching in GRK2 counter-screen. 360 tested, under 10 active. fluorescence response vs DMSO, % at 10 µM. shares compounds with GRK2 inh. carboxyfluorescein RNA aptamer beads, flow cytometry quenching; active compounds read low;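 active means response vs DMSO under 50%, meaning signal dropped by over half, treated as fluorescence quencher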;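 further: labelled aptamer on streptavidin beads without GRK2 as a quench counter-screen; 100% = bead fluorescence of DMSO wells and lower means quenching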
FAM quench DR – quenches fluorescent RNA aptamer, GRK2 hit artifact | Bead-bound FAM RNA aptamer fluorescence quenching, flow cytometry; active compounds read low | 35 tested, under 10 active | fluorescence ratio to DMSO, % at 11.1 µM | shares compounds with GRK2 inh;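 active means compounds that dim the fluorescent label, raw bead signal shifting by over 33 units between lowest and highest dose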
* = called active by the depositor; x = no result given.

SMILES	SENP1 inh	GRK2 inh	NadD inh	B2AR ag	ABHD5 PLIN5 PPI	GRK2 inh confirm	FAM quench CP1	others
COc1ccccc1N1CCN(C(=O)c2cccc(S(=O)(=O)N3c4ccccc4CC3C)c2)CC1 (centres undefined)	0	x	4	20	4	-4	96
CCN(CC)CCCN=C1N[C@@H](c2cccc(F)c2)C(C(=O)OC)=C(C)N1Cc1ccccc1	1	51*	-2	66*	8	x	x	GRK2 CP2=1;FAM quench CP2=100
CC1(C)Cc2ccccc2-c2nnc(-c3ccccc3)n21	2	0	8	0	4	x	x
Cc1oc(C)c2c(=O)ccc3c(c12)OC(N)=C(C#N)C3c1ccccc1 (centres undefined)	-16	0	10	-115	5	x	x
O=C1CC(c2ccc3c(c2)OCCO3)Oc2ccc([N+](=O)[O-])cc21 (centres undefined)	0	42*	-4	9	12	-2	102
Cc1ccccc1C(=O)N1CCC(C(=O)N(C)CC(=O)Nc2cccc(F)c2)CC1	1	51*	0	-4	-1	x	x	GRK2 CP2=18;FAM quench CP2=102
Cc1ccc(O)c(NC(=O)c2onc(C)c2Cl)c1	3	3	-7	16	6	x	x
CCc1ccc(CNc2ccc3c(c2)ncn3C(C)(C)C)cc1	-4	0	-9	11	-5	-6	98
NC(=O)N=Nc1c(O)[nH]c2ccc([N+](=O)[O-])cc12	1	1	0	-2	4	x	x
COc1cc(C(C)=O)ccc1OCCCOc1cccc2cccnc12	5	0	-1	3	2	x	x
COc1ccc(S(=O)(=O)Oc2ccc(C(=S)N3CCOCC3)cc2OC)cc1	1	10	-7	1	5	x	x
CCOc1ccc(S(=O)(=O)Nc2ccc(C(=O)NN)cc2)cc1	1	0	2	-1	0	x	x
O=C(NCc1ccccc1)c1cccc(NC(=O)c2ccco2)c1	0	2	-4	-2	3	2	93
O=C(CCc1ccccc1)Nc1nc2n(n1)C(c1ccc(Cl)cc1)CC(=O)N2 (centres undefined)	-1	100*	-1	-5	6	-3	95
COc1ccc(-n2nnnc2SCC(=O)Nc2c(C)n[nH]c2C)cc1	0	4	-2	6	-1	x	x
COc1ccccc1NC(=O)N1CCCC1C(=O)NCCc1ccccc1 (centres undefined)	0	0	5	-1	1	x	x
Cc1ccc(NC2c3ncccc3C(=O)N2Cc2ccc(F)cc2)cc1 (centres undefined)	-1	76*	-2	-15	11	0	104
CCCCOC(=O)c1cc(C)nc2ccc(Br)cc12	4	17	-5	4	6	-1	94
Cc1cccc(-c2nc(CN3CCCC(C(=O)NC4CCCCCC4)C3)c(C)o2)c1 (centres undefined)	-11	3	0	4	1	-4	103
COc1ccccc1CNc1ccc(CNc2ncn[nH]2)cc1	-2	52*	2	-7	6	-1	98
COc1ccccc1C(=O)Nc1ccc(OCC(=O)N2CC(C)OC(C)C2)cc1 (centres undefined)	3	2	-6	4	-2	x	x
O=[N+]([O-])c1cccc(S(=O)(=O)N2CN(c3ccc(Br)cc3)c3nc4ccccc4nc32)c1	-6	0	24	-11	-11	x	x
Cc1ccc(NC(=O)CN(C)C(=O)c2cccc(S(=O)(=O)NCc3ccccc3)c2)cc1	0	91*	-2	13	-10	-3	110
CC1=C(C(=O)OCC2CCCCC2)C(c2ccc(O)cc2)NC(=O)N1 (centres undefined)	1	16	-2	-17	-2	-42	192
C=CCCC(=O)NC1CCCc2c1cnn2-c1ccccc1F (centres undefined)	-2	1	-5	-1	0	x	x
SMILES	SENP1 inh	GRK2 inh	NadD inh	B2AR ag	ABHD5 PLIN5 PPI	GRK2 inh confirm	FAM quench CP1	others
Cc1cc(Br)ccc1SCC(=O)OCC(=O)NCc1ccco1	7	52*	-2	7	10	25	100
CC(C(=O)Nc1ccccc1F)N1CCN(C)CC1 (centres undefined)	x	5	x	x	x	x	x
NS(=O)(=O)c1ccc(NC(=O)CSC2=NC(=O)C(c3ccccc3)C(=O)N2)cc1 (centres undefined)	3	100*	1	0	-5	-1	101
Cn1c(C(=O)N[C@@H](C(=O)O)c2ccccc2)cc2cc(F)ccc21	2	64*	-5	-3	-6	2	99
COCCn1nnnc1C(c1cccc(OC)c1OC)N1CCN(C(=O)c2ccco2)CC1 (centres undefined)	0	100*	0	-3	2	1	102
O=C(O)CCNc1ccc(NCCC(=O)O)c2c1C(=O)c1ccccc1C2=O	-21	42*	10	16	7	31	90
COc1ccc(-c2c(NC(=O)CC(C)C)n(C)c3ccccc3c2=O)cc1OC	3	87*	-2	-11	11	-5	100
O=C(CCS(=O)(=O)c1ccc(Br)s1)Nc1ccccc1Br	2	88*	-9	-1	-1	12	94	Aptamer quench=-5.6;FAM quench DR=98
CC(=O)N1CCN(Cc2nc3cc(Cl)ccc3c(=O)[nH]2)CC1	-29	87*	0	-3	1	42*	100	Aptamer quench=9.8;GRK2 CP2=-3;FAM quench CP2=96;FAM quench DR=102
O=C1/C(=C\c2ccc(O)cc2)SC(=S)N1Cc1ccccc1	59	6	-2	-109	0	x	x
Cc1cnc(C(=O)OCC(=O)Nc2cc(Cl)ccc2C#N)cn1	-17	0	1	6	-4	x	x
O=C1CN(C(=O)c2ccccc2F)c2ccccc2N1	0	48*	6	1	-3	1	96
Cn1c(SCc2nnc(-c3ccccc3Br)o2)nc2sc3c(c2c1=O)CCC3	-2	0	6	-5	-4	x	x	GRK2 CP2=23;FAM quench CP2=100
COc1ccc(/C=N/NC(=O)c2nn(-c3ccc(C)c(C)c3)c(=O)c3ccccc23)cc1	-1	1	21	3	5	x	x
